Test results reported in ChEMBL document CHEMBL1153793, “New pyridone, thioxopyridine, pyrazolopyridine and pyridine derivatives that modulate inflammatory mediators in stimulated RAW 264.7 murine macrophage” (Eur J Med Chem, 2009).
Activity calls are given as the source filed them. The calls are words filed in the database; no cut-off is given here.

Columns and labels:
RAW264.7 [1] = experiment: Effect on inflammatory mediators in LPS-stimulated mouse RAW264.7 cells assessed as TNF-alpha accumulation at 20% IC50 after 24 hrs by ELISA; format: functional
RAW264.7 [2] = experiment: Effect on inflammatory mediators in LPS-stimulated mouse RAW264.7 cells assessed as 5-LO accumulation at 20% IC50 after 24 hrs by dot immunoblotting; format: functional
Procedure, shortened: (§1)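 20 µg lysate protein dot-blotted, probed with anti-mouse COX-2 or 5-LO, detected by HRP/OPD and normalised to β-actin.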

[3] = Hydroxyl radical scavenging activity assessed as trolox equivalents at 1 uM by ORAC assay; format: functional
Procedure, shortened: (§2)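 β-Phycoerythrin fluorescence decay followed kinetically for 2 h at 37 °C with 1 µM compound, against peroxyl and hydroxyl radicals. One ORAC unit = net protection given by 1.0 µM Trolox.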

RAW264.7 [4] = experiment: Effect on inflammatory mediators in LPS-stimulated mouse RAW264.7 cells assessed as PGE2 accumulation at 20% IC50 after 24 hrs by ELISA; format: functional
RAW264.7 [5] = experiment: Effect on inflammatory mediators in mouse RAW264.7 cells assessed as 5-LO accumulation at 20% IC50 after 24 hrs by dot immunoblotting; format: functional; procedure, shortened: as §1
RAW264.7 [6] = experiment: Effect on inflammatory mediators in mouse RAW264.7 cells assessed as nitrite accumulation at 20% IC50 after 24 hrs by Griess assay; format: functional
RAW264.7 [7] = experiment: Effect on inflammatory mediators in mouse RAW264.7 cells assessed as PGE2 accumulation at 20% IC50 after 24 hrs by ELISA; format: functional
RAW264.7 [8] = experiment: Cytotoxicity against mouse RAW264.7 cells assessed as cell viability after 24 hrs by MTT assay; format: cell-based; details: RAW264.7, 24 h, in the assay text read “MTT assay” for “ultra gel clot assay”
Procedure, shortened: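 RAW 264.7 macrophages (5×10^4 cells/well) exposed 24 h at 37 °C to a range of compound concentrations, then read by MTT reduction to formazan, solubilised in acidic isopropanol. Viability expressed as mean % of untreated cells (n = 4); 1000 U/ml M-CSF as positive control. IC50 derived.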

[9] = Peroxyl radical scavenging activity assessed as trolox equivalents at 1 uM by ORAC assay; procedure, shortened: as §2
RAW264.7 [10] = experiment: Effect on inflammatory mediators in mouse RAW264.7 cells assessed as COX-2 accumulation at 20% IC50 after 24 hrs by dot immunoblotting; format: functional; procedure, shortened: as §1
[11] = Antioxidant activity assessed as superoxide radical scavenging activity; format: functional
Procedure, shortened: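 Non-cellular assay; superoxide generated by oxidation of 50 µM hypoxanthine with 12 mU xanthine oxidase. Scavenging followed as the rate of nitroblue tetrazolium reduction to formazan. SC50 taken from dose-dependent curves of serial dilutions; superoxide dismutase as standard inhibitor.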

RAW264.7 [12] = experiment: Effect on inflammatory mediators in mouse RAW264.7 cells assessed as TNF-alpha accumulation at 20% IC50 after 24 hrs by ELISA; format: functional
RAW264.7 [13] = experiment: Effect on inflammatory mediators in LPS-stimulated mouse RAW264.7 cells assessed as nitrite accumulation at 20% IC50 after 24 hrs by Griess assay; format: functional
RAW264.7 [14] = experiment: Effect on inflammatory mediators in LPS-stimulated mouse RAW264.7 cells assessed as COX-2 accumulation at 20% IC50 after 24 hrs by dot immunoblotting; format: functional; procedure, shortened: as §1
RAW264.7 [15] = experiment: Effect on inflammatory mediators in LPS-stimulated mouse RAW264.7 cells assessed as 5-LO accumulation at 20 uM after 24 hrs by dot immunoblotting; format: functional
Procedure, shortened: (§3)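 Cells treated 24 h with 20 µM compound, with or without LPS (1 µg/ml). 20 µg soluble lysate protein dot-blotted onto nitrocellulose and probed with rabbit anti-mouse COX-2 or 5-LO, HRP anti-rabbit secondary and OPD colour. Intensity normalised to β-actin dots; four repeats.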

RAW264.7 [16] = experiment: Effect on inflammatory mediators in LPS-stimulated mouse RAW264.7 cells assessed as COX-2 accumulation at 20 uM after 24 hrs by dot immunoblotting; format: functional; procedure, shortened: as §3
RAW264.7 [17] = experiment: Effect on mouse RAW264.7 cell function assessed as FITC-LPS binding to macrophage after 15 mins by fluorimetry; format: functional, cell-based
Procedure, shortened: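 5×10^5 RAW 264.7 cells pre-incubated 15 min at 37 °C with compound in RPMI-1640 plus 10% FBS as the CD14/LBP source. FITC-LPS (200 ng/ml) then added for 1 h. After PBS wash, fluorescence read at ex 485/em 530 nm and median fluorescence intensity reported.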

RAW264.7 [18] = experiment: Effect on inflammatory mediators in mouse RAW264.7 cells assessed as 5-LO accumulation at 20 uM after 24 hrs by dot immunoblotting; format: functional; procedure, shortened: as §3
RAW264.7 [19] = experiment: Effect on inflammatory mediators in mouse RAW264.7 cells assessed as COX-2 accumulation at 20 uM after 24 hrs by dot immunoblotting; format: functional; procedure, shortened: as §3
RAW264.7 [20] = experiment: Induction of phagocytosis in mouse RAW264.7 cells assessed as phagocytic activity against FITC-zymosan after 1 hr by fluorimetry; format: functional, cell-based
Procedure, shortened: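 Cells at 1×10^5/well in phenol red-free RPMI-1640 rested 24 h, then given compound for 1 h. FITC-zymosan added for a further 1 h; cells washed three times and lysed with Triton X-100. Fluorescence read at 485/530 nm and expressed relative to untreated cells (100%).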

RAW264.7 [21] = experiment: Effect on inflammatory mediators in LPS-stimulated mouse RAW264.7 cells assessed as PGE2 accumulation at 20 uM after 24 hrs by ELISA; format: functional
Procedure, shortened: (§4)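 RAW 264.7 given 20 µM compound for 24 h, alone or together with LPS at 1 µg/ml. TNF-α and PGE2 in harvested supernatants quantified with commercial ELISA kits per manufacturer; four repeats, means reported.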

RAW264.7 [22] = experiment: Effect on inflammatory mediators in mouse RAW264.7 cells assessed as nitrite accumulation at 20 uM after 24 hrs by Griess assay; format: functional
Procedure, shortened: (§5)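 Cells in phenol red-free RPMI-1640 with 10% FBS treated 24 h with 20 µM compound, with or without LPS (1 µg/ml). Supernatant mixed 1:1 with Griess reagent for 10 min, A550 read against a sodium nitrite standard curve, then normalised to BCA protein.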

RAW264.7 [23] = experiment: Effect on inflammatory mediators in LPS-stimulated mouse RAW264.7 cells assessed as TNF-alpha accumulation at 20 uM after 24 hrs by ELISA; format: functional; procedure, shortened: as §4
RAW264.7 [24] = experiment: Effect on inflammatory mediators in mouse RAW264.7 cells assessed as TNF-alpha accumulation at 20 uM after 24 hrs by ELISA; format: functional; procedure, shortened: as §4
RAW264.7 [25] = experiment: Effect on inflammatory mediators in mouse RAW264.7 cells assessed as PGE2 accumulation at 20 uM after 24 hrs by ELISA; format: functional; procedure, shortened: as §4
RAW264.7 [26] = experiment: Effect on inflammatory mediators in LPS-stimulated mouse RAW264.7 cells assessed as nitrite accumulation at 20 uM after 24 hrs by Griess assay; format: functional; procedure, shortened: as §5

| Structure (SMILES) | Activity (RAW264.7 [1]) | Activity (RAW264.7 [2]) | Activity [3] | Activity (RAW264.7 [4]) | Activity (RAW264.7 [5]) | Activity (RAW264.7 [6]) | Activity (RAW264.7 [7]) | IC50 (RAW264.7 [8]) | Activity [9] | Activity (RAW264.7 [10]) | SC50 [11] | Activity (RAW264.7 [12]) | Activity (RAW264.7 [13]) | Activity (RAW264.7 [14]) | Activity (RAW264.7 [17]) | Activity (RAW264.7 [20]) | further results |
| --- | --- | --- | --- | --- | --- | --- | --- | --- | --- | --- | --- | --- | --- | --- | --- | --- | --- |
| CCOC(=O)COc1nc(-c2ccc3c(c2)CCCC3)cc(-c2ccc(OC)c(OC)c2)c1C#N | 3945.11 pg | 79.6% | 2.47 | 2954.2 pg | 21.9% | 2.65 nmol | 22.4 pg | 26.2 µM | 2.01 | 27.5% | 55.7 µg/mL | 66.57 pg | 388.4 nmol | 68.7% |  |  |  |
| CC(C)c1ccc(-c2cc(-c3ccc4c(c3)CCCC4)nc(Cl)c2C#N)cc1 | 5110.4 pg | 94.6% | 1.1 | 2870.25 pg | 29.5% | 439.13 nmol | 45.39 pg | 8.4 µM | 0.92 | 28.7% | > 100 µg/mL | 350.05 pg | 611.68 nmol | 80.1% | inactive |  | Activity (RAW264.7 [15]): 94.6%; Activity (RAW264.7 [16]): 80.1%; Activity (RAW264.7 [18]): 29.5%; Activity (RAW264.7 [19]): 28.7% |
| CCOC(=O)COc1nc(-c2ccc3c(c2)CCCC3)cc(-c2ccc(C(C)C)cc2)c1C#N | 2810.66 pg | 38.7% | 1.05 | 2870.5 pg | 11.9% | 3.19 nmol | 50.5 pg | > 50 µM | 2.36 | 18.7% | 81.4 µg/mL | 72.45 pg | 110.54 nmol | 31.3% | Active | Active |  |
| COc1ccc(-c2cc(-c3ccc4c(c3)CCCC4)nc(Cl)c2C#N)cc1OC |  |  | 0.35 |  |  |  |  | > 50 µM | 0.61 |  | 87.9 µg/mL |  |  |  | inactive | inactive | Activity (RAW264.7 [15]): 84.5%; Activity (RAW264.7 [21]): 3325.87 pg; Activity (RAW264.7 [22]): 512.35 nmol; Activity (RAW264.7 [23]): 5716.66 pg; Activity (RAW264.7 [16]): 88.7%; Activity (RAW264.7 [24]): 810.75 pg; Activity (RAW264.7 [25]): 38.33 pg; Activity (RAW264.7 [18]): 25.3%; Activity (RAW264.7 [26]): 766.85 nmol; Activity (RAW264.7 [19]): 36.6% |
| COc1ccc(-c2cc(-c3ccc4c(c3)CCCC4)[nH]c(=S)c2C#N)cc1OC | 4652.4 pg | 85.4% | 0.85 | 3309.3 pg | 18.3% | 8.58 nmol | 28.66 pg | 29.4 µM | 0.9 | 12.3% | 65.4 µg/mL | 79.18 pg | 380.12 nmol | 72.8% |  |  |  |
| COc1ccc(-c2cc(-c3ccc4c(c3)CCCC4)nc(NCc3ccccc3)c2C#N)cc1OC | 5520.55 pg | 94.7% | 3.54 | 3010.66 pg | 30.2% | 720.91 nmol | 31.29 pg | 4.9 µM | 2.95 | 46.3% | 38.4 µg/mL | 2460.46 pg | 915.9 nmol | 99.2% | inactive | inactive |  |
| CC(C)c1ccc(-c2cc(-c3ccc4c(c3)CCCC4)nc(OCC(=O)NN)c2C#N)cc1 | 5754.5 pg | 91.8% | 0.99 | 3405.5 pg | 33.12% | 440.24 nmol | 43.6 pg | 27.7 µM | 0.81 | 63.1% | 42.5 µg/mL | 1364.75 pg | 596.4 nmol | 92.6% |  |  |  |
| CC(C)c1ccc(-c2cc(-c3ccc4c(c3)CCCC4)nc(OCC(=O)NCc3ccccc3)c2C#N)cc1 | 615.33 pg | 61.7% | 3.44 | 3260.2 pg | 21.7% | 10.19 nmol | 48.15 pg | 9.9 µM | 2.22 | 20.6% | 24.6 µg/mL | 69.65 pg | 32.75 nmol | 20.1% |  | Active |  |
